This excerpt belongs to a sample that is enriched for hits.
PKD1 inh: PKD1 (human) kinase inhibition. actives 0.056% (n = 200,000). PKD1 kinase fluorescence polarization assay. inhibition, % (concentration not given with the values). AID 797. Q15139
ABCG2 block: inhibitors of human ABCG2 transporter, ABCB1 counter-screen. IgMXP3 cells, JC-1 efflux, flow cytometry. Q9UNQ0. AID 1325. actives 0.1% (n = 190,000). inhibition, % at 6.6 µM;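 active = inhibition above 80%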
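Assay system – ABCG2 IgMXP3 and barcoded ABCB1 CCRF-Adr cell mix · Input – 3 million cells/mL in well · Reagent – JC-1 fluorescent substrate · Compound – single test compound dose, 6.6 µM final · Timing – 10 min exposure at 25 °C with rotation, no wash · Detection – flow cytometry of retained JC-1 fluorescence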
ABCB1 inh: human ABCB1 inhibition, ABCG2 as counter-screen; P08183; CCRF-Adr cells, JC-1 efflux, flow cytometry; inhibition, % at 6.6 µM; actives 0.067% (n = 190,000); AID 1326; in the data active = inhibition above about 40%;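 note: higher value means more JC-1 retained so stronger ABCB1 efflux block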
Avidin fluor: avidin bead compound fluorescence profile | Avidin beads, compound fluorescence 488/530 nm, flow cytometry; active compounds read high | fluorescence (KMESF) at 10 µM | actives 0.38% (n = 220,000) | AID 1775; in the data active = fluorescence above about 47
GSH fluor: GSH bead compound fluorescence profile; GSH beads flow cytometry, compound fluorescence 488/530 nm; active compounds read high; fluorescence (KMESF) at 10 µM; actives 0.25% (n = 190,000); AID 1776; in the data active = fluorescence above about 89;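 note: glutathione beads carrying GST-tagged Bcl family fusion proteins plus one bare bead set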
Lmaj promast: Leishmania major promastigote growth inhibition; AID 1063; Leishmania major promastigotes, resazurin fluorescence viability; actives 9% (n = 200,000); inhibition, % at 10 µM;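 note: promastigotes grown with compound for 44 hours at 28 °C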
A number is an active result; 0 = inactive; - = no result given. Cut-off read from the data, not from the text of the source, unless noted: active = inhibition above about 50%; inactive = the rest.

SMILES | PKD1 inh | ABCG2 block | ABCB1 inh | Avidin fluor | GSH fluor | Lmaj promast
COc1ccc2c(c1)CCc1c(C(=O)NCCCn3ccnc3)noc1-2 | 0 | 0 | 0 | 0 | 0 | 100.0
COc1ccc(/C=C/C(=O)NC(=S)Nc2ccccc2C(=O)NC2CCCCC2)cc1 | 0 | 0 | 0 | 0 | 0 | 91.1
O=C(C1CCCN(S(=O)(=O)c2cccc3nonc23)C1)N1CCN(c2ccccc2Cl)CC1 (centres undefined) | 0 | 0 | 0 | 0 | 0 | 0
CSCCC(NC(N)=O)C(=O)NCc1ccc(Cl)cc1 (centres undefined) | 0 | 0 | 0 | 0 | 0 | 0
COc1ccccc1NS(=O)(=O)c1cc(NC(=O)C2CC2)ccc1N1CCOCC1 | 0 | 0 | 0 | 0 | 0 | 88
COc1c(C)cccc1C(=O)Nc1ccc(CN2CCOCC2)cc1 | 0 | 0 | 0 | 0 | 0 | 98
COc1cccc(CC2(CO)CCCN(Cc3cn(C)c4ccccc34)C2)c1 (centres undefined) | 0 | 0 | 0 | 0 | 0 | 0
O=[N+]([O-])/C=C1/CCCCCN1 | 0 | 0 | 0 | 0 | 0 | 0
CCCCN1C(=O)C(=Nc2cccc3cnccc23)c2ccccc21 | 0 | 0 | 0 | 0 | 0 | 77
CCc1ccc(C(=O)c2cnc3ccc(OC)cc3c2N2CCN(CC)CC2)cc1 | 0 | 0 | 0 | 0 | 0 | 68.9
O=C(CSc1nnc(-c2ccc(O)cc2)n1Cc1ccccc1)NNC(=O)c1ccc(Br)cc1 | 0 | 0 | 0 | 0 | 0 | 0
O=C(Nn1c(Cc2cccs2)nc2ccccc2c1=O)c1cccs1 | 0 | 0 | 0 | 0 | 0 | 0
COc1ccc(-c2nnc(SCC(=O)Nc3cc(C)on3)o2)cc1 | 0 | 0 | 0 | 0 | 0 | 0
O=C(Nc1ccc(-c2ccccc2)cc1)c1ccco1 | 0 | 0 | 0 | 0 | 0 | 0
Cc1ccccc1Nc1nc(NCc2ccco2)c2ccccc2n1 | 0 | 0 | 0 | 0 | 0 | 100
OCCN1CCN(CC(O)COc2ccc3c(c2)OCO3)CC1 (centres undefined) | 0 | 0 | 0 | 0 | 0 | 0
COc1ccc(/C=C2\SC(=O)N=C2N)cc1 | 0 | 0 | 0 | 0 | 0 | 57
O=C(COCC(=O)NCc1ccccc1)NCc1ccccc1 | 0 | 0 | 0 | 0 | 0 | 0
COc1ccc2nc(NC(=O)CCn3cccc3)sc2c1 | 0 | 0 | 0 | 0 | 0 | 56
CCOc1ccccc1CN1C(=O)c2ccccc2C1C(=O)NC(C)CC (centres undefined) | 0 | 0 | 0 | 0 | 0 | 84.4
CCCS(=O)(=O)N1CCN(Cc2ccc(OCc3ccccc3)c(OC)c2)CC1 | 0 | - | - | - | - | 91.2
Cc1cccn2c(=O)c3cc(C(=O)NCCCn4ccnc4)n(C)c3nc12 | 0 | 0 | 0 | 0 | 0 | 0
Cc1ccc(C)c(OCC(O)CN2CCN(CCN3C(=O)c4cccc5cccc(c45)C3=O)CC2)c1 (centres undefined) | 0 | 0 | 0 | 0 | 0 | 100
COCCn1nnnc1CN(CCc1ccc(OC)c(OC)c1)Cc1cc2ccc(C)cc2[nH]c1=O | 0 | 0 | 0 | 0 | 0 | 97
COc1ccccc1N(C)S(=O)(=O)c1ccc(C(=O)OCC(=O)Nc2ccccc2F)cc1 | 0 | 0 | 0 | 0 | 0 | 0
SMILES | PKD1 inh | ABCG2 block | ABCB1 inh | Avidin fluor | GSH fluor | Lmaj promast
COc1ccc(-c2onc(C)c2-c2cscn2)c(O)c1 | 0 | 0 | 0 | 0 | 0 | 0
CC(C)(C)c1cc(NC(=O)CSc2nncs2)n(-c2ccccc2)n1 | 0 | 0 | 0 | 0 | 0 | 55.0
Cc1ccc(S(=O)(=O)N(C)c2ccc(OCC(=O)Nc3nnc(C4CC4)s3)cc2)cc1 | 0 | 0 | 0 | 0 | 0 | 96
Cc1ccc(C(=O)OCCc2sc[n+](Cc3ccccc3)c2C)cc1 | 0 | 0 | 0 | 0 | 0 | 0
Cc1csc(SCC(=O)Nc2cc(C(C)(C)C)nn2-c2ccccc2)n1 | 0 | 0 | 0 | 0 | 0 | 0
CCOc1ccc2[nH]c(=O)c(CN(Cc3cccs3)Cc3nnnn3C(C)(C)CC)cc2c1 | 0 | 0 | 0 | 0 | 0 | 59
COC(=O)c1csc2c(C(F)(F)F)cc(N3CCN(C(=O)Nc4ccccc4)CC3)nc12 | - | - | - | 0 | - | -
O=C(O)CC1S/C(=N/N=C/C2CC=CCC2)NC1=O (centres undefined) | 0 | 0 | 0 | 0 | 0 | 0
O=[N+]([O-])c1nn(-c2ccc3c(c2)OCCO3)n(O)c1=Nc1ccc(Cl)cc1 | 0 | 0 | 0 | 0 | 0 | 77
Cc1ccc(/C(O)=C/c2nc3ccccc3oc2=O)cc1 | - | - | - | 0 | - | -
Cc1cc(C)n2nc(SCCOc3ccccc3)nc2n1 | 0 | 0 | 0 | 0 | 0 | 0
c1ccc(C2CCC3(CC2)Oc2ccccc2C2CC(c4cccnc4)=NN23)cc1 (centres undefined) | 0 | 0 | 0 | 0 | 0 | 89.4
CC1=[N+](C)c2c(ccc3cccnc23)C1(C)C | 0 | 0 | 0 | 0 | 0 | 98
Oc1ccc2ccccc2c1/C=N/n1cnnc1 | 0 | 0 | 0 | 0 | 0 | 0
CCC(c1nnnn1CCOC)N1CCN(c2nc3ccccc3s2)CC1 (centres undefined) | 0 | 0 | 0 | 0 | 0 | 0
CN1N=C(C(=O)Nc2ccc3c(c2)CCC3)CCC1=O | 0 | 0 | 0 | 0 | 0 | 0
COC1(C)CC2C(CC1OC(=O)c1cc([N+](=O)[O-])cc([N+](=O)[O-])c1)C2(C)C (centres undefined) | 0 | 0 | 0 | 0 | 0 | 100
O=C(c1ccco1)N1CCN(CC2CC3C=CC2C3)CC1 (centres undefined) | 0 | 0 | 0 | 0 | 0 | 93
Cc1ccc(N=c2c([N+](=O)[O-])nn(-c3ccccc3)n2O)c(C)c1 | 0 | 0 | 0 | 0 | 0 | 56.4
CCOc1ccc(Nc2cc(=O)oc3ccccc23)cc1 | 0 | 0 | 0 | 0 | 0 | 0
CCOc1ccc(Oc2c(/C=N/NC(=O)COc3ccccc3OC)c(C)nn2-c2ccccc2)cc1 | 0 | 0 | 0 | 0 | 0 | 0
Cc1ccc(C)c(OC(=O)c2cncc(Br)c2)c1 | 0 | 0 | 0 | 0 | 0 | 0
Cc1cc(C)n(-c2ccc(C(=O)N3CCC(CO)(Cc4ccccc4)CC3)cc2)n1 | 0 | 0 | 0 | 0 | 0 | 0
Cc1ccc(-c2nc3ccccc3c(=O)n2NC(=O)COc2ccccc2)cc1 | 0 | 0 | 0 | 0 | 231 | 0
O=C1N=C2N(CCN3CCCCC3)c3ccccc3N2/C1=C\c1ccc([N+](=O)[O-])o1 | 0 | 0 | 0 | 0 | 0 | 100
SMILES | PKD1 inh | ABCG2 block | ABCB1 inh | Avidin fluor | GSH fluor | Lmaj promast
Cc1cc(NC(=O)CCC(=O)N(CC(=O)NC2CCCC2)c2ccccc2)no1 | 0 | 0 | 0 | 0 | 0 | 0
COc1ccc(CC2(C)OC(c3ccccc3)=NN2C(C)=O)cc1 (centres undefined) | 0 | 0 | 0 | 0 | 0 | 53
CCOc1ccc(NC(=O)CC2C(=O)N(c3ccccc3)C(=O)N2CCc2cccs2)cc1 (centres undefined) | 0 | 0 | 0 | 0 | 0 | 66
CCCCN(CCCC)S(=O)(=O)c1ccc(OC)c2ncccc12 | 0 | 0 | 0 | 0 | 0 | 74.6
COCCNC(=O)c1noc2c1CCc1cc(OC)ccc1-2 | 0 | 0 | 0 | 0 | 0 | 0
COc1cccc(C2CC(c3cccs3)=NN2C(=S)Nc2ccccc2)c1OC (centres undefined) | 0 | 0 | 0 | 0 | 0 | 65
